≈ marks a conversion by molar mass, not a printed value.
Key:
[1] = system: SK-MEL-5; assay: Growth inhibition of human SK-MEL-5 cells; type: functional; conditions: for EC50: read-out: ED50 (the source's name)
Method in brief: (§1)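 Tested at the NCI in its human disease-oriented in vitro screen of 60 tumour cell lines, following the Monks et al. methods. Activity is expressed as GI50, given as log molar values.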

[2] = system: KB; assay: Growth inhibition of human KB cells; type: functional; conditions: read-out: ED50 (the source's name)
Method in brief: (§2)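 In-house cytotoxicity assay following an NCI protocol, run on a panel of human tumour lines: KB nasopharyngeal epidermoid carcinoma and HCT-8 ileocecal adenocarcinoma. Potency is reported as ED50 in µg/mL.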

[3] = system: HCT-8; assay: Growth inhibition of human HCT8 cells; type: functional; conditions: read-out: ED50 (the source's name); method in brief: as §2
[4] = system: COLO 205; assay: Growth inhibition of human COLO205 cells; type: functional; conditions: for EC50: read-out: ED50 (the source's name)
[5] = system: HOP-18; assay: Growth inhibition of human HOP18 cells; type: functional
[6] = system: MOLT-4; assay: Growth inhibition of human MOLT4 cells; type: functional
[7] = system: NCI-H522; assay: Growth inhibition of human NCI-H522 cells; type: functional
[8] = system: HCT-15; assay: Growth inhibition of human HCT15 cells; type: functional
[9] = system: HOP-92; assay: Growth inhibition of human HOP92 cells; type: functional
[10] = Growth inhibition of human DMS144 cells; type: functional
[11] = system: M19-MEL; assay: Growth inhibition of human M19-MEL cells; type: functional
[12] = Growth inhibition of human […] cells; type: functional
[13] = system: M14; assay: Growth inhibition of human M14 cells; type: functional
[14] = system: UACC-62; assay: Growth inhibition of human UACC62 cells; type: functional; method in brief: as §1
[15] = system: NCI-H322M; assay: Growth inhibition of human NCI-H322M cells; type: functional
[16] = Growth inhibition of human OVACR5 cells; type: functional
[17] = Growth inhibition of human OVACR4 cells; type: functional
[18] = system: SW-620; assay: Growth inhibition of human SW620 cells; type: functional; method in brief: as §1
[19] = system: SNB-19; assay: Growth inhibition of human SNB19 cells; type: functional; method in brief: as §1
[20] = system: HCT-116; assay: Growth inhibition of human HCT116 cells; type: functional
[21] = system: HCC 2998; assay: Growth inhibition of human HCC2998 cells; type: functional
[22] = system: IGROV-1; assay: Growth inhibition of human IGROV1 cells; type: functional
[23] = system: ACHN; assay: Growth inhibition of human ACHN cells; type: functional
[24] = system: LOX IMVI; assay: Growth inhibition of human LOX IMVI cells; type: functional
[25] = system: KM-20L2; assay: Growth inhibition of human KM20L2 cells; type: functional
[26] = system: A549; assay: Growth inhibition of human A549 cells; type: functional
[27] = Growth inhibition of human OVACR8 cells; type: functional
[28] = system: SF-268; assay: Growth inhibition of human SF268 cells; type: functional; method in brief: as §1
[29] = system: NCI-H460; assay: Growth inhibition of human NCI-H460 cells; type: functional
[30] = system: DMS-273; assay: Growth inhibition of human DMS273 cells; type: functional
[31] = system: XF498; assay: Growth inhibition of human XF498 cells; type: functional; method in brief: as §1
[32] = system: K562; assay: Growth inhibition of human K562 cells; type: functional
[33] = Growth inhibition of human RPMI8266 cells; type: functional
[34] = system: NCI-H226; assay: Growth inhibition of human NCI-H226 cells; type: functional
[35] = system: U-251; assay: Growth inhibition of human U251 cells; type: functional; method in brief: as §1
[36] = system: SNB-75; assay: Growth inhibition of human SNB75 cells; type: functional; method in brief: as §1
[37] = system: CCRF-CEM; assay: Growth inhibition of human CCRF-CEM cells; type: functional
[38] = system: SR; assay: Growth inhibition of human SR cells; type: functional; method in brief: as §1
[39] = Growth inhibition of human LXFL529 cells; type: functional; conditions: LXFL 529
[40] = system: 786-0; assay: Growth inhibition of human 786-0 cells; type: functional
[41] = system: DLD-1; assay: Growth inhibition of human DLD1 cells; type: functional
[42] = system: SF-539; assay: Growth inhibition of human SF539 cells; type: functional; method in brief: as §1
[43] = system: SK-MEL-2; assay: Growth inhibition of human SK-MEL-2 cells; type: functional; method in brief: as §1
[44] = system: UO-31; assay: Growth inhibition of human UO31 cells; type: functional; method in brief: as §1
[45] = system: TK-10; assay: Growth inhibition of human TK10 cells; type: functional; method in brief: as §1
[46] = system: SK-OV-3; assay: Growth inhibition of human SK-OV-3 cells; type: functional; method in brief: as §1
[47] = system: Malme-3M; assay: Growth inhibition of human MALME-3M cells; type: functional
[48] = Growth inhibition of human HL60(TB) cells; type: functional, HL-60(TB); conditions: HL-60
[49] = system: SK-MEL-28; assay: Growth inhibition of human SK-MEL-28 cells; type: functional; method in brief: as §1

Work on `CC1=CC(=O)c2[nH]c3ccc(F)cc3c2C1=O` yielded an EC50 [1] of 2.51 µg/mL (≈ 11 µM), an EC50 [2] of 5.25 µg/mL (≈ 22.9 µM) and an EC50 [3] of 5.88 µg/mL (≈ 25.7 µM). It also gave an EC50 [4] of 9.19 µg/mL (≈ 40.1 µM).
Work on `CC1=CC(=O)c2[nH]c3ccc(Cl)cc3c2C1=O` yielded an EC50 [1] of 0.83 µg/mL (≈ 3.38 µM), an EC50 [2] of 4.39 µg/mL (≈ 17.9 µM) and an EC50 [3] of 6.45 µg/mL (≈ 26.3 µM). The EC50 [4] was greater than 20 µg/mL.
Compound `COc1ccc2c3c([nH]c2c1)C(=O)C(C)=CC3=O` has an EC50 [1] of 3.92 µg/mL (≈ 16.2 µM), an EC50 [2] of 4.51 µg/mL (≈ 18.7 µM) and an EC50 [3] of 5.09 µg/mL (≈ 21.1 µM). It also gave an EC50 [4] of 4.51 µg/mL (≈ 18.7 µM).
`CC1=CC(=O)c2[nH]c3ccc(C)cc3c2C1=O` gave an EC50 [1] of 0.66 µg/mL (≈ 2.93 µM), an EC50 [2] of 0.92 µg/mL (≈ 4.08 µM) and an EC50 [3] of 6.49 µg/mL (≈ 28.8 µM). It also gave an EC50 [4] of 3.52 µg/mL (≈ 15.6 µM).
`CC(C)=CCCC1(C)C=Cc2c(c(C)cc3c2[nH]c2cc(O)ccc23)O1` (stereo not drawn) showed a GI50 [5] of 7.41 µM, a GI50 [6] of 0.00324 µM and a TGI ([6]; read-out: pTGI) greater than 25.1 µM. The GI50 [7] was 6.76 µM.
With `CC1=CC(=O)c2c([nH]c3ccc(Cl)cc23)C1=O` the EC50 [1] was 5.5 µg/mL (≈ 22.4 µM), the EC50 [2] was 3.52 µg/mL (≈ 14.3 µM) and the EC50 [3] was 5.5 µg/mL (≈ 22.4 µM). It also gave an EC50 [4] of 4.42 µg/mL (≈ 18 µM).
`COc1ccc2c3c([nH]c2c1)C(=O)C=C(C)C3=O` showed an EC50 [1] of 7.25 µg/mL (≈ 30.1 µM), an EC50 [2] greater than 20 µg/mL and an EC50 [3] greater than 20 µg/mL. The EC50 [4] was greater than 20 µg/mL.
With `CC1=CC(=O)c2c([nH]c3ccc(C)cc23)C1=O` the EC50 [1] was 5.29 µg/mL (≈ 23.5 µM), the EC50 [2] was 4.6 µg/mL (≈ 20.4 µM) and the EC50 [3] was 5.47 µg/mL (≈ 24.3 µM). For the same compound, the EC50 [4] was 3.2 µg/mL (≈ 14.2 µM).
With `COc1ccc2c([nH]c3cc(O)c(C)cc32)c1CC=C(C)C` the GI50 [8] was 5.13 µM, the GI50 [9] was 7.94 µM and the GI50 [10] was 20.9 µM. For the same compound, the GI50 [11] was 12.3 µM, the GI50 [12] was 5.37 µM and the GI50 [13] was 1.62 µM. It also gave a GI50 [14] of 9.12 µM, a GI50 [15] of 10.7 µM and a GI50 [16] of 25.1 µM. For the same compound, the GI50 [17] was 22.4 µM, the GI50 [18] was 6.76 µM and the GI50 [1] was 8.13 µM. The GI50 [19] was 25.1 µM, the GI50 [20] was 12 µM and the GI50 [21] was 5.5 µM. The GI50 [22] was 2.29 µM, the GI50 [23] was 9.33 µM and the GI50 [24] was 4.37 µM. For the same compound, the GI50 [6] was 4.9 µM, the GI50 [25] was 16.2 µM and the GI50 [26] was 8.51 µM. The GI50 [27] was 4.47 µM, the GI50 [28] was 9.55 µM and the GI50 [29] was 5.62 µM. For the same compound, the GI50 [30] was 8.51 µM, the GI50 [31] was 25.1 µM and the GI50 [32] was 5.75 µM. For the same compound, the GI50 [33] was 8.32 µM, the GI50 [34] was 25.1 µM and the GI50 [35] was 5.89 µM. It also gave a GI50 [36] of 11.5 µM, a GI50 [7] of 5.89 µM and a GI50 [37] of 5.37 µM. It also gave a GI50 [4] of 25.1 µM, a GI50 [38] of 7.24 µM and a GI50 [39] of 8.71 µM. It also gave a GI50 [40] of 4.37 µM, a GI50 [41] of 9.12 µM and a GI50 [42] of 7.94 µM. It also gave a GI50 [43] of 25.1 µM, a GI50 [44] of 14.5 µM and a GI50 [45] of 5.01 µM. The GI50 [46] was 25.1 µM, the GI50 [47] was 17.4 µM and the GI50 [48] was 7.94 µM. For the same compound, the GI50 [49] was 25.1 µM.

— ChEMBL document CHEMBL1142636 (2000)
